Source: ChEMBL document CHEMBL2434844, “Synthesis, antimicrobial, antioxidant activities of novel 6-aryl-5-cyano thiouracil derivatives” (Eur J Med Chem, 2013)
In brackets after ≈: the same amount, converted by molar mass. Activity calls are given as the source filed them. The calls are words filed in the database; no cut-off is given here.

Assays:
Candida albicans [1] = assay: Antifungal activity against Candida albicans ATCC 26555 after 24 hrs by microdilution technique; format: functional
Summary of the method: (§1)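 MIC by agar microdilution on Mueller-Hinton agar per NCCLS 1997. Bacteria subcultured overnight at 37 °C on MHA, Candida on SDA at 35 °C for 24-48 h, each passaged at least twice. Incubated 37 °C in humid chamber, read after 24 h.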

Aspergillus flavus [2] = assay: Antifungal activity against Aspergillus flavus ATCC 11495 at 10 mg/disc after 48 hrs by disc-diffusion method; format: functional
Summary of the method: (§2)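 Disc diffusion per Bauer method under NCCLS conditions on nutrient agar/Mueller-Hinton agar. Compound dissolved in sterile DMSO at 10 mg/mL, filtered 0.2 µm, stored frozen at -15 °C; 10 mg/disc in DMSO applied. DMSO control. Inhibition zone diameter measured in mm after 48 h incubation at 28 °C.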

Escherichia coli [3] = assay: Antibacterial activity against Escherichia coli ATCC 11775 after 24 hrs by microdilution technique; format: functional; summary of the method: as §1
Staphylococcus aureus [4] = assay: Antibacterial activity against Staphylococcus aureus ATCC 12600 at 10 mg/disc after 48 hrs by disc-diffusion method; format: functional; summary of the method: as §2
Staphylococcus aureus [5] = assay: Antibacterial activity against Staphylococcus aureus ATCC 12600 after 24 hrs by microdilution technique; format: functional; summary of the method: as §1
Bacillus cereus [6] = assay: Antibacterial activity against Bacillus cereus ATCC 14579 at 10 mg/disc after 48 hrs by disc-diffusion method; format: functional; summary of the method: as §2
Bacillus cereus [7] = assay: Antibacterial activity against Bacillus cereus ATCC 14579 after 24 hrs by microdilution technique; format: functional; summary of the method: as §1
Aspergillus flavus [8] = assay: Antifungal activity against Aspergillus flavus ATCC 11495 after 24 hrs by microdilution technique; format: functional
Candida albicans [9] = assay: Antifungal activity against Candida albicans ATCC 26555 at 10 mg/disc after 48 hrs by disc-diffusion method; format: functional; summary of the method: as §2
[10] = test system: Radical scavenging activity; assay: Antioxidant activity assessed as DPPH free radical scavenging activity after 20 mins by UV-visible spectrophotometric analysis; format: functional
Summary of the method: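 Kept in the dark at room temperature for 20 min, then absorbance read at 517 nm against DPPH blank, DMSO baseline. % scavenging = [(Ac−At)/Ac]×100; IC50 (µg/mL) from concentration plot; mean ± SEM, n=3, 8 replica each.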

Escherichia coli [11] = assay: Antibacterial activity against Escherichia coli ATCC 11775 at 10 mg/disc after 48 hrs by disc-diffusion method; format: functional, DSM 30083 = JCM 1649; summary of the method: as §2
Bacillus cereus [12] = assay: Antibacterial activity against Bacillus cereus ATCC 14579 at 10 mg/ml after 48 hrs by disc-diffusion method; format: functional; conditions: ATCC 14579, 48 h, read-out: DIZ
Summary of the method: (§3)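 Disc-diffusion reference: penicillin at 10 mg/mL on nutrient agar/Mueller-Hinton agar per Bauer method; inhibition zone diameter (mm) read after 48 h at 28 °C.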

Staphylococcus aureus [13] = assay: Antibacterial activity against Staphylococcus aureus ATCC 12600 at 10 mg/ml after 48 hrs by disc-diffusion method; format: functional; conditions: ATCC 12600, 48 h, read-out: DIZ; summary of the method: as §3
Escherichia coli [14] = assay: Antibacterial activity against Escherichia coli ATCC 11775 at 10 mg/ml after 48 hrs by disc-diffusion method; format: functional; conditions: DSM 30083 = JCM 1649, 48 h, read-out: DIZ; summary of the method: as §3

Row | SMILES | diameter of the inhibition zone (DIZ) (Aspergillus flavus [2]) | MIC (Escherichia coli [3]; DSM 30083 = JCM 1649, 24 h) | diameter of the inhibition zone (DIZ) (Staphylococcus aureus [4]) | MIC (Staphylococcus aureus [5]; ATCC 12600, 24 h) | diameter of the inhibition zone (DIZ) (Bacillus cereus [6]) | MIC (Bacillus cereus [7]; ATCC 14579, 24 h) | MIC (Aspergillus flavus [8]; ATCC 11495, 24 h) | diameter of the inhibition zone (DIZ) (Candida albicans [9]) | Activity [10] | IC50 [10] | diameter of the inhibition zone (DIZ) (Escherichia coli [11]) | MIC (Candida albicans [1]) | MIC (Escherichia coli [3]; DSM 30083 = JCM 1649) | MIC (Bacillus cereus [7]) | MIC (Aspergillus flavus [8]) | diameter of the inhibition zone (DIZ) (Escherichia coli [11]; DSM 30083 = JCM 1649) | other results
1 | N#Cc1c(N/N=C/c2ccccc2)nc(=S)[nH]c1-c1ccc(F)cc1 | 19 mm | 16 µg/mL (≈ 45.8 µM) | 24 mm | 16 µg/mL (≈ 45.8 µM) | 22 mm | 16 µg/mL (≈ 45.8 µM) | 16 µg/mL (≈ 45.8 µM) | 19 mm | Dose-dependent effect | 13.8 µg/mL (≈ 39.5 µM) | 19 mm |  |  |  |  |  | MIC (Candida albicans [1]; ATCC 26555, 24 h): 16 µg/mL (≈ 45.8 µM)
2 | Cc1nnc2c(C#N)c(-c3ccc(F)cc3)[nH]c(=S)n12 | inactive |  | inactive |  | inactive |  |  | inactive | Dose-dependent effect | 72.03 µg/mL (≈ 252 µM) |  | inactive | inactive | inactive | inactive | inactive | MIC (Staphylococcus aureus [5]): inactive
3 | COc1cc(-c2[nH]c(=S)nc(NN)c2C#N)cc(OC)c1OC | inactive | 32 µg/mL (≈ 96 µM) | 11 mm | 64 µg/mL (≈ 192 µM) | 10 mm | 64 µg/mL (≈ 192 µM) |  | inactive | Dose-dependent effect | 6.21 µg/mL (≈ 18.6 µM) | 12 mm | inactive |  |  | inactive |  | 
4 | CC1(C)S[C@@H]2[C@H](NC(=O)Cc3ccccc3)C(=O)N2[C@H]1C(=O)O [PENICILLIN G] |  |  |  | 16 µg/mL (≈ 47.8 µM) |  | 32 µg/mL (≈ 95.7 µM) |  |  |  |  |  |  |  |  |  |  | zone of inhibition at 10000 µg/mL (Bacillus cereus [12]): 13 mm; zone of inhibition at 10000 µg/mL (Staphylococcus aureus [13]): 16 mm; zone of inhibition at 10000 µg/mL (Escherichia coli [14]): 12 mm
5 | N#Cc1c(NN)nc(=S)[nH]c1-c1ccc(F)cc1 | 13 mm | 32 µg/mL (≈ 122 µM) | 15 mm | 16 µg/mL (≈ 61.2 µM) | 12 mm | 64 µg/mL (≈ 245 µM) | 32 µg/mL (≈ 122 µM) | inactive | Dose-dependent effect | 15.24 µg/mL (≈ 58.3 µM) | 14 mm | inactive |  |  |  |  | 
6 | N#Cc1c(-c2ccc(F)cc2)[nH]c(=S)n2c(=O)c(=O)[nH]nc12 | 18 mm |  | 14 mm | 32 µg/mL (≈ 101 µM) | inactive |  | 16 µg/mL (≈ 50.7 µM) | inactive | Dose-dependent effect | 14.72 µg/mL (≈ 46.7 µM) |  | inactive | inactive | inactive |  | inactive | 
7 | COc1cc(-c2[nH]c(=S)n3c(C)nnc3c2C#N)cc(OC)c1OC | inactive |  | inactive |  | inactive |  |  | inactive | Dose-dependent effect | 31.15 µg/mL (≈ 87.2 µM) |  | inactive | inactive | inactive | inactive | inactive | MIC (Staphylococcus aureus [5]): inactive
8 | O=C1O[C@H]([C@@H](O)CO)C(O)=C1O [ASCORBIC ACID] |  |  |  |  |  |  |  |  | Dose-dependent effect | 10 µg/mL (≈ 56.8 µM) |  |  |  |  |  |  | 
